Active and inactive are the calls of the source. No cut-off for these calls is given here.
Tests used:
[1] = Inhibition of LPS-induced NF-kappaB activation in mouse RAW264.7 cells by SEAP reporter gene assay; assay type: cell-based
Procedure, shortened: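 RAW264.7 cells transiently transfected with a plasmid carrying eight κB elements driving SEAP, seeded at 5 × 10^4 cells/well, 3 h at 37 °C. Compounds in DMSO (final 0.01%) plus LPS 1 µg mL-1 for 24 h. Supernatant heated 65 °C 10 min, then SEAP buffer and p-nitrophenyl phosphate, 37 °C 4 h, OD 405 nm. Means ± SD of three experiments.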

[2] = Inhibition of TNF-alpha-induced NF-kappaB activation in human HeLa cells by SEAP reporter gene assay; assay type: cell-based
Procedure, shortened: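 HeLa cells transiently transfected with an 8×κB-SEAP reporter plasmid, seeded at 5 × 10^4 cells/well, 3 h at 37 °C. Compounds in DMSO (final 0.01%) with TNF-α 10 ng mL-1 for 24 h. Supernatant heat-treated 65 °C 10 min, substrate p-nitrophenyl phosphate, 37 °C 4 h, absorbance 405 nm. Means ± SD, three experiments.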

MCF7 [3] = test: Induction of apoptosis in human MCF7 cells assessed as suppression of MMP9 by Western blot analysis; assay type: functional, cell-based
Procedure, shortened: (§1)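 MCF-7 cells plated at 70% confluence and incubated overnight at 37 °C. Pretreated 30 min with compounds in DMSO (final DMSO 0.001%), then stimulated with TNF-α (20 ng mL-1) for 24 h. Total lysates in NP-40 lysis buffer were resolved by 10% SDS-PAGE and immunoblotted with specific antibodies (1:1000, overnight, 4 °C). ECL detection with α-tubulin as loading control.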

MCF7 [4] = test: Induction of apoptosis in human MCF7 cells assessed as down regulation of cIAP2 by Western blot analysis; assay type: functional, cell-based; procedure, shortened: as §1
MCF7 [5] = test: Suppression of TNF-alpha-induced expression of iNOS in human MCF7 cells at 10 uM by Western blot analysis; assay type: functional, cell-based
Procedure, shortened: (§2)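 MCF-7 cells plated at 70% confluence and kept overnight at 37 °C. Compound (DMSO final 0.001%) added for 30 min, then TNF-α 20 ng mL-1 for 24 h. Total lysates run on 10% SDS-PAGE and blotted, primary antibody overnight at 4 °C, ECL detection, α-tubulin as loading control.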

MCF7 [6] = test: Induction of apoptosis in human MCF7 cells assessed as down regulation of cIAP1 by Western blot analysis; assay type: functional, cell-based; procedure, shortened: as §1
MCF7 [7] = test: Blockade of TNF-alpha-induced COX2 induction in human MCF7 cells by Western blot analysis; assay type: functional, cell-based; procedure, shortened: as §1
MCF7 [8] = test: Suppression of TNF-alpha-induced expression of iNOS in human MCF7 cells at 3 uM by Western blot analysis; assay type: functional, cell-based; procedure, shortened: as §2
MCF7 [9] = test: Inhibition of TNF-alpha-induced NF-kappaB DNA binding activity in human MCF7 cells by electrophoretic shift mobility assay; assay type: cell-based
Procedure, shortened: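 MCF-7 cells at 70% confluence preincubated 30 min with compounds (DMSO final 0.001%), then TNF-α 20 ng mL-1 for 60 min. Nuclear extracts from hypotonic swelling and high-salt extraction, bound 20 min at room temperature to a 32P end-labeled NF-κB oligonucleotide. Excess unlabeled NF-κB and AP-1 oligonucleotides served as competitors.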

Row | SMILES | IC50 [1] | IC50 [2] | Activity (MCF7 [3]) | Activity (MCF7 [4]) | Activity (MCF7 [5]) | Activity (MCF7 [6]) | Activity (MCF7 [7]) | Activity (MCF7 [8]) | Activity (MCF7 [9])
1 | COC1=CC(=O)[C@]2(C=C1OC)OC[C@H]1Oc3c(ccc4c3C=CC(C)(C)O4)C(=O)[C@H]12 [AMORPHISPIRONONE] | 13.9 µM | 7.39 µM |  |  |  |  |  |  | 
2 | COc1cc2c(cc1OC)[C@]1(O)C(=O)c3c(O)cc4c(c3O[C@@H]1CO2)C=CC(C)(C)O4 | 4.21 µM | 0.19 µM |  |  |  |  |  |  | 
3 | COc1c(CC=C(C)C)c(O)cc(CCc2ccccc2)c1C(=O)O | 3.02 µM | 1.75 µM |  |  |  |  |  |  | 
4 | COC1=CC(=O)[C@]2(C=C1OC)OC[C@H]1Oc3c4c(cc(O)c3C(=O)[C@H]12)OC(C)(C)C=C4 | 7.65 µM | 2.12 µM | Active | Active | Active | Active | Active | Active | Dose-dependent effect
5 | CC(C)=CCC/C(C)=C/Cc1c(O)cc(CCc2ccccc2)c(C(=O)O)c1O | 3.14 µM | 1.56 µM |  |  |  |  |  |  | 
6 | COc1c(C/C=C(\C)CCC=C(C)C)c(O)cc(CCc2ccccc2)c1C(=O)O | 2.44 µM | 1.13 µM |  |  |  |  |  |  | 
7 | COc1cc2c(cc1OC)[C@@H]1C(=O)c3ccc4c(c3O[C@@H]1CO2)C=CC(C)(C)O4 [DEGUELIN] | 1.75 µM | 0.22 µM |  |  |  |  |  |  | 
8 | COc1cc(CCc2ccccc2)c(C(=O)O)c(O)c1CC=C(C)C [AMORFRUTIN A] | 4.17 µM | 0.84 µM |  |  | Active |  |  | Active | Dose-dependent effect
9 | CC1=C(O)C(=O)C=C2C1=CC=C1[C@@]2(C)CC[C@@]2(C)[C@@H]3C[C@](C)(C(=O)O)CC[C@]3(C)CC[C@]12C [CELASTROL] | 0.3 µM | 0.15 µM |  |  |  |  |  |  | 
10 | CC(C)=CCC/C(C)=C/Cc1c(O)ccc(C(=O)/C=C/c2ccc(O)cc2)c1O [XANTHOANGELOL] | 1.83 µM | 1.03 µM |  |  |  |  |  |  | 
11 | COc1cc2c(cc1OC)[C@]1(O)C(=O)c3ccc4c(c3O[C@@H]1CO2)C=CC(C)(C)O4 [TEPHROSIN] | 2 µM | 0.11 µM | Active | Active | Active | Active | Active | Active | Dose-dependent effect
12 | CC(C)=CCC/C(C)=C/Cc1c(O)cc(/C=C/c2ccccc2)cc1O [AMORPHASTILBOL] | 0.68 µM | 0.26 µM |  |  |  |  |  |  | 

Reference: ChEMBL document CHEMBL1140190, “Phenolic constituents of Amorpha fruticosa that inhibit NF-kappaB activation and related gene expression” (J Nat Prod, 2008)
